Bioassay records from PubChem BioAssay.
E-selectin induc: E-selectin induction in HUVECs, primary screen, imaging, HUVEC, immunofluorescence imaging, single point | P16581 | normalized: neutral wells 0, TNF-alpha wells 100 | activation, % at 7.58 µM | actives 0.37% (n = 260,000) | AID 686992, 2013;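 active means mean E-selectin-positive cell signal at least 10% of the positive control, reached in at least 60% of replicates, without over 20% cell loss; inconclusive means no rule given, readout overlaps actives, possibly toxicity-flagged; inactive means the rest, including those meeting only one limit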
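Assay system: HUVEC, human umbilical vein endothelial cells / Amount: 3,000 HUVEC/well / Controls: TNF-alpha positive control, DMSO neutral control / Compound dosing: single concentration / Medium: EGM-2 over gelatin coat / Evaluation: percent E-selectin-positive cells / Signal: immunofluorescence imaging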
rRNA inh HTS: reduced GFP signal of wild-type E. coli, primary screen, bacterial rRNA inhibitor project, GFP/RFP fluorescence, OD600, single point; actives 1.6% (n = 350,000); E. coli WT GFP vs humanized-ribosome RFP mutants, 24 h; stronger effect = lower value; DMSO median 0, no signal -100; AID 720706, 2013; GFP signal change (wild-type ribosome), % (concentration not given with the values);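 active means significant combined selectivity score with lowered wild-type GFP, culture density cut under 30%, mutant RFP and density less affected; inactive means any of these conditions unmet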
FN deposition inh: inhibitors of fibronectin matrix deposition, primary screen, AH1F cells, Alexa488-fibronectin fluorescence, plate reader; AH1F fibroblasts, overnight; inhibition, % at 12.6 µM; actives 0.086% (n = 350,000); AID 743247, 2014;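 active means mean inhibition across replicates of 30% or more, regardless of how many single replicates reach that level; inconclusive means mean under 30% yet at least half of replicates reach 30%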;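 further: positive control wells lacked labelled fibronectin entirely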
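Material: AH1F fibroblast monolayer depositing Alexa488-labelled fibronectin into matrix / Amount: 10000 AH1F cells per well / Signal: fluorescence 485/525 nm / Medium: DMEM, 2% serum / Compound: single dose, pinned / Incubation: 1 h cell adhesion before compound, then overnight fibronectin incubation / Reagent: Alexa488-FN, 24 nM final / Read-out: inhibition of fibronectin deposition signal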
SIRT5 block: SIRT5 desuccinylase inhibitors, primary screen, biochemical, fluorescence imaging, single point, set 5; NAD-dependent protein deacylase sirtuin-5, mitochondrial (Homo sapiens), Q9NXA8; Purified SirT5, succinyl-peptide AMC, trypsin-coupled fluorescence; inhibition, % at 15 µM; actives 1.1% (n = 330,000); AID 652115, 2013; in the data active means inhibition above about 15%; inconclusive means no clear call, values can overlap the other calls
Target sequence (Q9NXA8 whole entry, looked up): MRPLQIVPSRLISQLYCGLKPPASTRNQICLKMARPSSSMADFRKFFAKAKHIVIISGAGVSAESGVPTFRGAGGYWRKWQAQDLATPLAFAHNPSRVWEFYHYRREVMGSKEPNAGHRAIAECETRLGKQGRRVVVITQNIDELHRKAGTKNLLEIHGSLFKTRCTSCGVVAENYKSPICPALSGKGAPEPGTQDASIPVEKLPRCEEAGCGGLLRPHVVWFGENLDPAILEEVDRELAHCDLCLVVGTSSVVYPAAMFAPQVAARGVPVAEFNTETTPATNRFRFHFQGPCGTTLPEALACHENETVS
Statin myotox sup: suppressors of statin myotoxicity in C2C12 myotubes, primary screen, cell-based, single point, plate reader. C2C12 myotubes + simvastatin, ATP luminescence, 48 h; scaled: DMSO 0, geranylgeraniol control 100. actives 0.78% (n = 330,000). rescue of ATP level, % at 7.49 µM. AID 602340, 2012;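 active means mean ATP rescue above about 67%, or every replicate alone reaching that limit, limit read from the data, passing the limit was not always enough; inconclusive means no clear call, values can overlap the other calls; inactive means mean under the limit and some replicate under it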;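 further: myotubes were challenged with 10 µM simvastatin during compound exposure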
FGF22 binding: binders of human FGF22 protein, primary screen, FGF22 synaptogenesis inhibitor project, biophysical, thermal shift, single point; recombinant FGF22 thermal shift, SYPRO orange fluorescence; percent of sucrose octasulfate shift, DMSO zero; actives 1.5% (n = 340,000); Fibroblast growth factor 22 (Homo sapiens), Q9HCT0; activity (Tm shift, normalised), % at 9.99 µM;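 active means mean Tm shift, scaled 0 neutral to 100 positive control, at about 1.3% or above, every replicate too, limit read from the data; inconclusive means no clear call, values can overlap the other calls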
Target sequence (Q9HCT0 whole entry, looked up): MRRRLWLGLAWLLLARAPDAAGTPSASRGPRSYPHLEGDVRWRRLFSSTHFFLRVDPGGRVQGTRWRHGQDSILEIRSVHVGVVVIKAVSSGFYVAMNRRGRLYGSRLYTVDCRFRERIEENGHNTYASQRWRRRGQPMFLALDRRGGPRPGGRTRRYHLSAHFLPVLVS
An asterisk follows results filed as active; ? = inconclusive; . = no result shown. Rows were chosen to be rich in hits. Some 4% of all compounds tested hit in one or more screens of this group.

SMILES	E-selectin induc	rRNA inh HTS	FN deposition inh	SIRT5 block	Statin myotox sup	FGF22 binding
CCOc1ccc2c(c1)nc(SCC(=O)c1ccc(Br)s1)n2C	.	.	-1.0	.	70.4*	.
CCC(=O)Nc1ccc2c(c1)OC[C@@H](C)N(C(=O)Cc1cccnc1)C[C@H](C)[C@H](OC)CN(C)C2=O	0.0	4.7	1.2	2.2	11.6	0.0
Cc1cc(/C=N/NC(N)=S)c(C)n1-c1ccc(Cl)c(Cl)c1	.	-2.6	-9.5	-3.3	.	0.3
Cc1cccc(C(=O)O/N=C(\N)c2cccc([N+](=O)[O-])c2)c1	.	15.2	.	-3.0	.	0.3
O=[N+]([O-])c1ccc(NN=Cc2ccc(O)cc2O)nc1	0.2	-21.7*	3.8	.	7.5	-0.2
C[C@@H]1CN([C@H](C)CO)C(=O)Cc2cc(NC(=O)CCCCCC(=O)Nc3ccccc3N)ccc2O[C@H]1CN(C)CC1CCCCC1	-0.1	0.0	-19.8	.	88.5*	0.4
COc1ccccc1C(c1nnnn1Cc1ccccc1)N1CCN(C2CCCC2)CC1 (centres undefined)	.	.	.	.	-6.1	.
CCOC(=O)C1(Cc2ccccc2)CCCN(C2CCN(C(C)=O)CC2)C1 (centres undefined)	-1.7	15.2	5.9	22.7*	1.2	.
C[C@H](CO)N1C[C@H](C)[C@H](CN(C)C(=O)Nc2ccc(F)cc2)Oc2ccc(NS(=O)(=O)c3ccccc3)cc2CC1=O	-0.1	6.2	-3.0	-0.7	7.4	0.0
O=C(NCCNC(=O)c1ccc(-c2cc(Cl)ccc2Cl)o1)c1cnccn1	0.0	-4.8	4.1	.	-5.0	43.7*
Nc1nonc1-n1nnc(C(=O)N/N=C/c2ccccc2Cl)c1CSc1ccccc1	4.7	-18.0*	6.5	-3.0	.	-0.1
C[C@@H]1CN(C)C(=O)c2cc(N(C)C)ccc2O[C@@H]1CN(C)C(=O)OC(C)(C)C	.	-6.8	-4.6	.	.	.
C[C@@H]1CN([C@@H](C)CO)C(=O)c2cc(NS(=O)(=O)c3cccs3)ccc2O[C@H]1CN(C)C(=O)Nc1ccc2c(c1)OCO2	284.1*	-4.3	0.0	2.6	-19.7	-0.4
C[C@@H]1CCCCO[C@@H](CN(C)S(=O)(=O)c2ccccc2)[C@H](C)CN([C@H](C)CO)C(=O)c2cc(NS(=O)(=O)c3cccs3)ccc2O1	.	-3.7	8.3	-3.8	.	0.1
O=C1CN(S(=O)(=O)c2cccc(F)c2)C[C@@H]2[C@@H](c3ccc(C4=CCCC4)cc3)[C@H](CO)N12	0.4	2.7	3.4	-0.3	.	0.1
O=S(=O)(Nc1nc2c(s1)CCCC2)c1ccc2ccccc2c1	.	.	.	.	122.6*	.
COc1ccc(CCN(Cc2nc3ccccc3c(=O)[nH]2)C(=O)c2ccco2)cc1	-1.5	.	0.1	.	.	.
CN(C)CCCNS(=O)(=O)c1ccc(N2CCC(c3ccc(Cl)cc3)=N2)cc1	.	.	40.7*	.	.	.
CCn1c(/C=C/c2ccc(F)cc2)nc2ccccc2c1=O	.	2.7	2.5	-3.4	-1.3	0.0
O=C(COc1ccc(S(=O)(=O)N2CCOCC2)cc1)Nc1ccc(Br)cc1	.	-21.9	-2.8	-3.1	-3.8	0.6
CC(=O)N1[C@@H]2Cn3c(ccc(-c4ccccc4)c3=O)[C@H]1[C@@H](C(=O)Nc1ccccc1)[C@@H]2CO	0.1	1.0	.	-23.2	-9.8	-0.2
O=C(Nc1nc2c(s1)CCCC2)c1ccc2ncsc2c1	5.1	-40.7	-9.3	-5.5	6.0	1.7*
CCCNC(=O)Nc1ccc2c(c1)OC[C@@H](C)N(C(C)=O)C[C@H](C)[C@@H](OC)CN(C)C2=O	0.0	-1.4	1.3	-2.0	17.1	-0.2
C(=C1c2ccccc2-c2ccccc21)c1ccccn1	0.2	-7.9	4.8	-1.3	-5.6	43.2*
COc1ccccc1COC(=O)CN1C(=O)NC2(CCCCC2C)C1=O (centres undefined)	0.0	-4.8	-6.9	11.7	1.2	43.0*
C[C@H]1CN([C@@H](C)CO)C(=O)c2cc(NS(C)(=O)=O)ccc2O[C@@H]1CN(C)C(=O)NC1CCCCC1	.	0.2	.	3.1	-21.7	0.0
